Calls of active or inactive are those of the source.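 Rule for the calls: active = calcium signal cut by more than 3 SD below the full-agonist control yet still positive, in both repeats and the earlier primary screen; inactive = the rest.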

Chain of Short transient receptor potential channel 4 (Mus musculus) (Q9QUQ5 whole entry, looked up): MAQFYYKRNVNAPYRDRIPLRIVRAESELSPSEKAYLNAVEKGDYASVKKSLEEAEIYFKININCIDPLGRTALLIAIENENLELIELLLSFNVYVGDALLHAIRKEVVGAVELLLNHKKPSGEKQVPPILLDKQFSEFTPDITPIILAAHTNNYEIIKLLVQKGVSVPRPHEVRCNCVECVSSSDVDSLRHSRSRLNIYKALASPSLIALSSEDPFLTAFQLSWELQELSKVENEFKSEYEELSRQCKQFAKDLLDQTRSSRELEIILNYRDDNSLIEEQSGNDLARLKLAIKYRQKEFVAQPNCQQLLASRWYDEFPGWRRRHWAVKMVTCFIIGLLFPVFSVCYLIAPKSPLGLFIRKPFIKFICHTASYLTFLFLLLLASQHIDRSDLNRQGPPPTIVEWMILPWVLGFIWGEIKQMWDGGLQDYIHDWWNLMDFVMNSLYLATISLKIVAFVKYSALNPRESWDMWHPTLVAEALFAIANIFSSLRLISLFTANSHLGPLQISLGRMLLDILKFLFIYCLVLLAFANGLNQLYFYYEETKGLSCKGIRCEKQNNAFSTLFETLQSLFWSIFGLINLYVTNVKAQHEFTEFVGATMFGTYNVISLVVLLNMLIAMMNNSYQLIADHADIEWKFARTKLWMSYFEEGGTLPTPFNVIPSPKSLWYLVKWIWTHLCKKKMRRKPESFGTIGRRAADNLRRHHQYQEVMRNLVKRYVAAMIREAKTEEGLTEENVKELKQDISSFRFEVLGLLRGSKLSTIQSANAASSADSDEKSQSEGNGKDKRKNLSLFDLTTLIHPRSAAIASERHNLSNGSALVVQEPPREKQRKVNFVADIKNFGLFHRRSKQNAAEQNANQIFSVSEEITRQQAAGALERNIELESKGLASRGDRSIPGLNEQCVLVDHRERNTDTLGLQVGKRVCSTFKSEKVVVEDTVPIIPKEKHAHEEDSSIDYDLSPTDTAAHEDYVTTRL

The target in the experiment is Short transient receptor potential channel 4 (Mus musculus) (UniProt Q9QUQ5). The experiment in a line: blockers of DAMGO-evoked TRPC4 calcium flux – cell-based, Fluo4, HEK293 TRPC4beta/mu-opioid, confirmation (AID 2636). To be noted: at 10 µM. An outline of the steps: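 test system = TRPC4beta/mu-opioid receptor HEK293 cells | compound dosing = one dose, 10 µM final | times = dye 45 min at room temperature, compound 110 s, submaximal DAMGO 110 s | signal = kinetic fluorescence of Fluo4 calcium-sensitive dye, calcium influx | controls = no-compound wells and DAMGO maximal-stimulus wells | replication = duplicate wells for each compound, averaged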
Consider `CN(CCCNC(=O)CCCOc1cc(=O)n(C)c2ccccc12)Cc1ccccc1`, for which the result was inactive.

Regarding `CCOc1ccccc1C(=O)NCCc1cnc[nH]1`, the result was inactive.

`Cc1ccccc1-n1c(=O)c2c(n3cnnc13)-c1ccccc1CC21CCCCC1`: the outcome was inactive.

`CN(C)S(=O)(=O)N1CCC(CCCC2CCN(S(=O)(=O)N(C)C)CC2)CC1`: the result was inactive.

On to `O=C(Nc1ccnn1C1CCN(Cc2cc3ccccc3[nH]2)CC1)C1CCOC1` (stereo unspecified), for which the outcome was inactive.

On to `C=CCOc1ccc(CN(C)Cc2nc3cc(C(F)(F)F)ccc3c(=O)[nH]2)cc1`, for which the outcome was inactive.

On to `Cc1ccc(C(=O)C[n+]2cccc3cc(C)ccc32)cc1`, for which the result was inactive.

On to `CN(C)CCCN(C(=O)CCc1ccccc1)c1nc2ccc(F)cc2s1`, for which the result was inactive.

As for `CC(=O)n1cc([C@@H]2C=C(C(=O)NCc3ccccc3)O[C@H](OCc3ccc(CO)cc3)C2)c2ccccc21`, the result was inactive.

Consider `O=C(O)CCCN1C(=O)/C(=C\c2ccc(-c3nc4ccccc4s3)o2)SC1=S`, for which the result was inactive.

In the case of `CCOCCCn1c(=S)[nH]c2cc(C(=O)NCCCN(CC)CC)ccc2c1=O`, the outcome was inactive.

For the compound `O=C(NCc1ccccc1)c1ccc(S(=O)(=O)Nc2cccc(C(F)(F)F)c2)cc1`, the result was inactive.

On to `CCOC(=O)C1CCCN(C(=O)CCCn2nnnc2CN2CCOCC2)C1` (stereo unspecified), for which the result was inactive.

With `COc1cc(OC)c2c(-c3ccccc3)cc(=O)oc2c1C(CCN1CCCCC1)c1ccc(N(C)C)cc1` (stereo unspecified), the outcome was inactive.

Turning to `CCCCCCCCCC[n+]1cccc2c3ccccc3ccc21`, the result was inactive.

On to `CC(C)NS(=O)(=O)c1ccc(NC(=O)C(C)Oc2ccc(C(=O)c3ccccc3)cc2)cc1` (stereo unspecified), for which the result was inactive.

For the origin of these results see PubChem BioAssay.
